In brackets after ≈: the same amount, converted by molar mass.
Tests used:
Pichia kudriavzevii = experiment: Antifungal activity against Candida krusei IFO 1664 after 24 to 72 hrs by NCCLS method; format: functional
Outline: (§1)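 Yeasts were grown overnight on Sabouraud dextrose agar at 35 °C and adjusted in saline to 0.5 McFarland (1.0–5.0 × 10^6 cells/mL). This stock was diluted 1:100 then 1:20 to 5.0 × 10^2–2.5 × 10^3 cells/mL. Tubes were incubated at 35 °C for 48 h in ambient air. MIC taken as the lowest concentration preventing growth. Triplicates.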

Candida albicans = experiment: Antifungal activity against Candida albicans ATCC 10231 after 24 to 72 hrs by NCCLS method; format: functional; outline: as §1
Proteus mirabilis = experiment: Antibacterial activity against Proteus mirabilis ATCC 27853 after 24 hrs by NCCLS method; format: functional
Outline: (§2)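 Agar dilution on Mueller Hinton agar. Overnight cultures on soybean casein digest agar at 37 °C were adjusted to 0.5 McFarland, then diluted 10-fold to 1.2 × 10^7 CFU/mL. 10 µL of each culture was spotted, incubated at 35 °C for 24 h. MIC taken as the lowest concentration preventing growth. Triplicates.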

Candida tropicalis = experiment: Antifungal activity against Candida tropicalis IFO 10241 after 24 to 72 hrs by NCCLS method; format: functional; outline: as §1
Escherichia coli [1] = experiment: Antibacterial activity against Escherichia coli ATCC 10536 after 24 hrs by NCCLS method; format: functional; settings: ATCC 10536, 24 h; outline: as §2
Clavispora lusitaniae = experiment: Antifungal activity against Candida lusitaniae ATCC 42720 after 24 to 72 hrs by NCCLS method; format: functional; outline: as §1
Enterococcus faecalis = experiment: Antibacterial activity against Enterococcus faecalis ATCC 29212 after 24 hrs by NCCLS method; format: functional; settings: ATCC 29212, 24 h; outline: as §2
[2] = system: Staphylococcus epidermidis; experiment: Antibacterial activity against Staphylococcus epidermidis ATCC 0155 after 24 hrs by NCCLS method; format: functional; settings: ATCC 0155, 24 h; outline: as §2
Escherichia coli [3] = experiment: Antibacterial activity against Escherichia coli ATCC 25922 after 24 hrs by NCCLS method; format: functional; settings: ATCC 25922, 24 h; outline: as §2
Klebsiella pneumoniae = experiment: Antibacterial activity against Klebsiella pneumoniae ATCC 10031 after 24 hrs by NCCLS method; format: functional; settings: ATCC 10031, 24 h; outline: as §2
Micrococcus luteus = experiment: Antibacterial activity against Micrococcus luteus ATCC 10240 after 24 hrs by NCCLS method; format: functional; settings: ATCC 10240, 24 h; outline: as §2
Staphylococcus aureus = experiment: Antibacterial activity against Staphylococcus aureus ATCC 25923 after 24 hrs by NCCLS method; format: functional; settings: ATCC 25923, 24 h; outline: as §2
Bacillus subtilis = experiment: Antibacterial activity against Bacillus subtilis ATCC 6633 after 24 hrs by NCCLS method; format: functional; settings: ATCC 6633, 24 h; outline: as §2
[4] = Drug uptake assessed as incorporation into egg phosphatidylcholine liposome by HPLC; format: ADME; settings: artificial membrane
Outline: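 Egg PC liposomes were diluted 10-fold in PBS, untrapped glucose was removed by centrifugation, and lipid was adjusted to 1 mg/mL. Compound in ethanol was added to final 50 µM with 10% ethanol. Percent incorporated into bilayers was derived from HPLC peak integration of compound left in solution.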

[5] = Chemical stability in PBS buffer at pH 7.4 assessed as compound remaining after 16 hrs by HPLC; format: physicochemical; settings: read-out: Stability
Outline: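 Compound at 200 µM in 1% DMSO / 50 mM PBS, pH 7.4, incubated at 37 °C without cells; pH was checked before and after. Samples went onto a C-18 HPLC column (35/65 CH3CN/H2O, 1 mL/min, column at 37 °C). Percent remaining was taken from peak integration against an internal standard at 254 nm.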

## O=C(O[C@@H]1Cc2c(O)cc(O)cc2O[C@@H]1c1ccc(O)c(O)c1)c1cc(O)c(O)c(O)c1 [EPICATECHIN GALLATE]
Pichia kudriavzevii
  MIC: > 128 µg/mL
Candida albicans
  MIC: > 128 µg/mL
Proteus mirabilis
  MIC: > 128 µg/mL
Candida tropicalis
  MIC: > 128 µg/mL
Escherichia coli [1]
  MIC: > 128 µg/mL
Clavispora lusitaniae
  MIC: > 128 µg/mL
Enterococcus faecalis
  MIC: > 128 µg/mL
[2]
  MIC: > 128 µg/mL
Escherichia coli [3]
  MIC: > 128 µg/mL
Klebsiella pneumoniae
  MIC: > 128 µg/mL
Micrococcus luteus
  MIC: > 128 µg/mL
Staphylococcus aureus
  MIC: > 128 µg/mL
Bacillus subtilis
  MIC: > 128 µg/mL

## CCCO[C@H]1Cc2c(O)cc(O)cc2O[C@@H]1c1ccc(O)c(O)c1
Pichia kudriavzevii
  MIC: > 128 µg/mL
Candida albicans
  MIC: > 128 µg/mL
Proteus mirabilis
  MIC: > 128 µg/mL
Candida tropicalis
  MIC: > 128 µg/mL
Escherichia coli [1]
  MIC: > 128 µg/mL
Clavispora lusitaniae
  MIC: > 128 µg/mL
Enterococcus faecalis
  MIC: 64 µg/mL (≈ 193 µM)
[2]
  MIC: 64 µg/mL (≈ 193 µM)
Escherichia coli [3]
  MIC: > 128 µg/mL
Klebsiella pneumoniae
  MIC: > 128 µg/mL
Micrococcus luteus
  MIC: 32 µg/mL (≈ 96.3 µM)
Staphylococcus aureus
  MIC: 64 µg/mL (≈ 193 µM)
Bacillus subtilis
  MIC: 128 µg/mL (≈ 385 µM)

## CCCCCCCCCCCCCCCCO[C@H]1Cc2c(O)cc(O)cc2O[C@@H]1c1ccc(O)c(O)c1
[4]
  Drug uptake: 100%

## Oc1cc(O)c2c(c1)O[C@H](c1ccc(O)c(O)c1)[C@@H](O)C2 [CIANIDANOL]
Pichia kudriavzevii
  MIC: > 128 µg/mL
Candida albicans
  MIC: > 128 µg/mL
Proteus mirabilis
  MIC: > 128 µg/mL
Candida tropicalis
  MIC: > 128 µg/mL
Escherichia coli [1]
  MIC: > 128 µg/mL
Clavispora lusitaniae
  MIC: > 128 µg/mL
Enterococcus faecalis
  MIC: > 128 µg/mL
[2]
  MIC: > 128 µg/mL
Escherichia coli [3]
  MIC: > 128 µg/mL
Klebsiella pneumoniae
  MIC: > 128 µg/mL
Micrococcus luteus
  MIC: > 128 µg/mL
Staphylococcus aureus
  MIC: > 128 µg/mL
Bacillus subtilis
  MIC: > 128 µg/mL

## CCC(C)n1ncn(-c2ccc(N3CCN(c4ccc(OCC5COC(Cn6cncn6)(c6ccc(Cl)cc6Cl)O5)cc4)CC3)cc2)c1=O (configuration not stated) [ITRACONAZOLE]
Pichia kudriavzevii
  MIC: 0.25 µg/mL (≈ 0.354 µM)
Candida albicans
  MIC: 0.06 µg/mL (≈ 0.085 µM)
Candida tropicalis
  MIC: 0.06 µg/mL (≈ 0.085 µM)
Clavispora lusitaniae
  MIC: 0.125 µg/mL (≈ 0.177 µM)

## Oc1cc(O)c2c(c1)O[C@H](c1ccc(O)c(O)c1)[C@H](O)C2 [(-)-EPICATECHIN]
Pichia kudriavzevii
  MIC: > 128 µg/mL
Candida albicans
  MIC: > 128 µg/mL
Proteus mirabilis
  MIC: > 128 µg/mL
Candida tropicalis
  MIC: > 128 µg/mL
Escherichia coli [1]
  MIC: > 128 µg/mL
Clavispora lusitaniae
  MIC: > 128 µg/mL
Enterococcus faecalis
  MIC: > 128 µg/mL
[2]
  MIC: > 128 µg/mL
Escherichia coli [3]
  MIC: > 128 µg/mL
Klebsiella pneumoniae
  MIC: > 128 µg/mL
Micrococcus luteus
  MIC: > 128 µg/mL
Staphylococcus aureus
  MIC: > 128 µg/mL
Bacillus subtilis
  MIC: > 128 µg/mL

## NC[C@H]1O[C@H](O[C@H]2[C@H](O)[C@@H](O[C@H]3O[C@H](CO)[C@@H](O)[C@H](N)[C@H]3O)[C@H](N)C[C@@H]2N)[C@H](O)[C@@H](O)[C@@H]1O.O=S(=O)(O)O [KANAMYCIN SULFATE]
Proteus mirabilis
  MIC: 32 µg/mL
Escherichia coli [1]
  MIC: 8 µg/mL
Enterococcus faecalis
  MIC: 32 µg/mL
[2]
  MIC: 4 µg/mL
Escherichia coli [3]
  MIC: 8 µg/mL
Klebsiella pneumoniae
  MIC: 64 µg/mL
Micrococcus luteus
  MIC: 8 µg/mL
Staphylococcus aureus
  MIC: 16 µg/mL
Bacillus subtilis
  MIC: 2 µg/mL

## CCCCCCCCCCO[C@H]1Cc2c(O)cc(O)cc2O[C@@H]1c1ccc(O)c(O)c1
[5]
  remaining at 16 h: > 90%
[4]
  Drug uptake: 100%

## CCCCCCCCCC(=O)O[C@H]1Cc2c(O)cc(O)cc2O[C@@H]1c1ccc(O)c(O)c1
[5]
  remaining at 16 h: 75%

## O=C(O)c1cn(C2CC2)c2cc(N3CCNCC3)c(F)cc2c1=O [CIPROFLOXACIN]
Proteus mirabilis
  MIC: 0.125 µg/mL (≈ 0.377 µM)
Enterococcus faecalis
  MIC: 0.5 µg/mL (≈ 1.51 µM)
[2]
  MIC: 0.25 µg/mL (≈ 0.754 µM)
Klebsiella pneumoniae
  MIC: < 0.06 µg/mL
Micrococcus luteus
  MIC: < 0.06 µg/mL
Staphylococcus aureus
  MIC: 0.25 µg/mL (≈ 0.754 µM)
Bacillus subtilis
  MIC: < 0.06 µg/mL

## CCCCCCCCO[C@H]1Cc2c(O)cc(O)cc2O[C@@H]1c1ccc(O)c(O)c1
[4]
  Drug uptake: 100%

## CCCCCCCCCCCCCCO[C@H]1Cc2c(O)cc(O)cc2O[C@@H]1c1ccc(O)c(O)c1
[4]
  Drug uptake: 100%

## CCCCCCO[C@H]1Cc2c(O)cc(O)cc2O[C@@H]1c1ccc(O)c(O)c1
[4]
  Drug uptake: 100%

## O=C(O[C@@H]1Cc2c(O)cc(O)cc2O[C@@H]1c1cc(O)c(O)c(O)c1)c1cc(O)c(O)c(O)c1 [EPIGALOCATECHIN GALLATE]
Pichia kudriavzevii
  MIC: > 128 µg/mL
Candida albicans
  MIC: > 128 µg/mL
Proteus mirabilis
  MIC: > 128 µg/mL
Candida tropicalis
  MIC: > 128 µg/mL
Escherichia coli [1]
  MIC: > 128 µg/mL
[5]
  remaining at 16 h: 15%
Clavispora lusitaniae
  MIC: > 128 µg/mL
[4]
  Drug uptake: Not Active
Enterococcus faecalis
  MIC: > 128 µg/mL
[2]
  MIC: 128 µg/mL (≈ 279 µM)
Escherichia coli [3]
  MIC: > 128 µg/mL
Klebsiella pneumoniae
  MIC: > 128 µg/mL
Micrococcus luteus
  MIC: 32 µg/mL (≈ 69.8 µM)
Staphylococcus aureus
  MIC: > 128 µg/mL
Bacillus subtilis
  MIC: > 128 µg/mL

## Oc1cc(O)c2c(c1)O[C@H](c1cc(O)c(O)c(O)c1)[C@H](O)C2 [EPIGALLOCATECHIN]
Pichia kudriavzevii
  MIC: > 128 µg/mL
Candida albicans
  MIC: > 128 µg/mL
Proteus mirabilis
  MIC: > 128 µg/mL
Candida tropicalis
  MIC: > 128 µg/mL
Escherichia coli [1]
  MIC: > 128 µg/mL
Clavispora lusitaniae
  MIC: > 128 µg/mL
Enterococcus faecalis
  MIC: > 128 µg/mL
[2]
  MIC: > 128 µg/mL
Escherichia coli [3]
  MIC: > 128 µg/mL
Klebsiella pneumoniae
  MIC: > 128 µg/mL
Micrococcus luteus
  MIC: > 128 µg/mL
Staphylococcus aureus
  MIC: > 128 µg/mL
Bacillus subtilis
  MIC: > 128 µg/mL

## C[C@@H]1[C@H](O)[C@@H](C)/C=C/C=C/C=C/C=C/C=C/C=C/C=C/[C@H](O[C@@H]2O[C@H](C)[C@@H](O)[C@H](N)[C@@H]2O)C[C@@H]2O[C@](O)(C[C@@H](O)C[C@@H](O)[C@H](O)CC[C@@H](O)C[C@@H](O)CC(=O)O[C@H]1C)C[C@H](O)[C@H]2C(=O)O [AMPHOTERICIN B]
Pichia kudriavzevii
  MIC: 0.5 µg/mL (≈ 0.541 µM)
Candida albicans
  MIC: 0.25 µg/mL (≈ 0.271 µM)
Candida tropicalis
  MIC: 0.5 µg/mL (≈ 0.541 µM)
Clavispora lusitaniae
  MIC: 0.5 µg/mL (≈ 0.541 µM)

## Oc1cc(O)c2c(c1)O[C@H](c1ccc(O)c(O)c1)[C@@H](OCc1ccccc1)C2
Pichia kudriavzevii
  MIC: > 128 µg/mL
Candida albicans
  MIC: > 128 µg/mL
Proteus mirabilis
  MIC: 128 µg/mL (≈ 336 µM)
Candida tropicalis
  MIC: > 128 µg/mL
Escherichia coli [1]
  MIC: > 128 µg/mL
Clavispora lusitaniae
  MIC: > 128 µg/mL
Enterococcus faecalis
  MIC: 32 µg/mL (≈ 84.1 µM)
[2]
  MIC: 64 µg/mL (≈ 168 µM)
Escherichia coli [3]
  MIC: > 128 µg/mL
Klebsiella pneumoniae
  MIC: 128 µg/mL (≈ 336 µM)
Micrococcus luteus
  MIC: 32 µg/mL (≈ 84.1 µM)
Staphylococcus aureus
  MIC: 64 µg/mL (≈ 168 µM)
Bacillus subtilis
  MIC: 64 µg/mL (≈ 168 µM)

## COc1cc(CO[C@H]2Cc3c(O)cc(O)cc3O[C@@H]2c2ccc(O)c(O)c2)cc(OC)c1OC
Pichia kudriavzevii
  MIC: 128 µg/mL (≈ 272 µM)
Candida albicans
  MIC: 64 µg/mL (≈ 136 µM)
Candida tropicalis
  MIC: 128 µg/mL (≈ 272 µM)
Escherichia coli [1]
  MIC: 64 µg/mL (≈ 136 µM)
Clavispora lusitaniae
  MIC: 64 µg/mL (≈ 136 µM)
Enterococcus faecalis
  MIC: 64 µg/mL (≈ 136 µM)
[2]
  MIC: 32 µg/mL (≈ 68 µM)
Escherichia coli [3]
  MIC: > 128 µg/mL
Klebsiella pneumoniae
  MIC: 128 µg/mL (≈ 272 µM)
Micrococcus luteus
  MIC: 16 µg/mL (≈ 34 µM)
Staphylococcus aureus
  MIC: 32 µg/mL (≈ 68 µM)
Bacillus subtilis
  MIC: 32 µg/mL (≈ 68 µM)

## CCCCCCCCCCCCO[C@H]1Cc2c(O)cc(O)cc2O[C@@H]1c1ccc(O)c(O)c1
[4]
  Drug uptake: 100%
